In ChEMBL document CHEMBL5316310, “Discovery of MK-8189, a Highly Potent and Selective PDE10A Inhibitor for the Treatment of Schizophrenia” (J Med Chem, 2023):
Values after ≈ are worked out from the molar mass of the structure shown. Active and inactive are the calls of the source. The calls are words filed in the database; no cut-off is given here.

Key:
Rattus norvegicus = experiment: Cognitive-enhancing activity in rat assessed as improvement in novel object recognition at 0.56 mg/kg, po measured after 1 hr by novel object recognition test; format: functional, organism-based
Procedure, shortened: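 Novel object recognition in rats: oral dosing, then discrimination of a novel object from one seen 48 h earlier. Doses 0.08–0.25 mg/kg; donepezil 0.56 mg/kg as positive control. Groups compared with vehicle (p < 0.05). Plasma for exposure taken 1 h post dose, n = 4/group.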

[1] = Selectivity ratio of Ki for N-terminal GST-tagged full length human recombinant PDE8A1 expressed in baculovirus-infected Sf9 cells to Ki for human PDE10A2 transfected in human AD293 cells cytosolic fraction
[2] = Selectivity ratio of Ki for Rhesus monkey PDE2A3 transfected in AD293 cells cytosolic fraction to Ki for human PDE10A2 transfected in human AD293 cells cytosolic fraction; format: cell-based
[3] = Selectivity ratio of Ki for N-terminal His-GST-tagged human recombinant PDE3A(669 to 1141 residues) expressed in baculovirus-infected Sf9 cells to Ki for human PDE10A2 transfected in human AD293 cells cytosolic fraction
[4] = Selectivity ratio of Ki for N-terminal GST-tagged human recombinant PDE11A4 (1 to 943 residues) expressed in baculovirus-infected Sf9 cells to Ki for human PDE10A2 transfected in human AD293 cells cytosolic fraction
[5] = Selectivity ratio of Ki for N-terminal GST-tagged human recombinant PDE5A1 (1 to 875 residues) expressed in baculovirus-infected Sf9 cells to Ki for human PDE10A2 transfected in human AD293 cells cytosolic fraction
[6] = Selectivity ratio of Ki for N-terminal GST-tagged human recombinant PDE1A expressed in baculovirus-infected Sf9 cells to Ki for human PDE10A2 transfected in human AD293 cells cytosolic fraction
[7] = Selectivity ratio of Ki for N-terminal GST-tagged full length human recombinant PDE9A2 expressed in baculovirus-infected Sf9 cells to Ki for human PDE10A2 transfected in human AD293 cells cytosolic fraction
P-gp (ABCB1) = P-gp (ABCB1) (Rattus norvegicus, UniProt P43245); experiment: (§1) Substrate activity at rat P-gp assessed as efflux ratio; format: ADME
Chain of P-gp (ABCB1) (P43245 whole entry, the tested form may be a part): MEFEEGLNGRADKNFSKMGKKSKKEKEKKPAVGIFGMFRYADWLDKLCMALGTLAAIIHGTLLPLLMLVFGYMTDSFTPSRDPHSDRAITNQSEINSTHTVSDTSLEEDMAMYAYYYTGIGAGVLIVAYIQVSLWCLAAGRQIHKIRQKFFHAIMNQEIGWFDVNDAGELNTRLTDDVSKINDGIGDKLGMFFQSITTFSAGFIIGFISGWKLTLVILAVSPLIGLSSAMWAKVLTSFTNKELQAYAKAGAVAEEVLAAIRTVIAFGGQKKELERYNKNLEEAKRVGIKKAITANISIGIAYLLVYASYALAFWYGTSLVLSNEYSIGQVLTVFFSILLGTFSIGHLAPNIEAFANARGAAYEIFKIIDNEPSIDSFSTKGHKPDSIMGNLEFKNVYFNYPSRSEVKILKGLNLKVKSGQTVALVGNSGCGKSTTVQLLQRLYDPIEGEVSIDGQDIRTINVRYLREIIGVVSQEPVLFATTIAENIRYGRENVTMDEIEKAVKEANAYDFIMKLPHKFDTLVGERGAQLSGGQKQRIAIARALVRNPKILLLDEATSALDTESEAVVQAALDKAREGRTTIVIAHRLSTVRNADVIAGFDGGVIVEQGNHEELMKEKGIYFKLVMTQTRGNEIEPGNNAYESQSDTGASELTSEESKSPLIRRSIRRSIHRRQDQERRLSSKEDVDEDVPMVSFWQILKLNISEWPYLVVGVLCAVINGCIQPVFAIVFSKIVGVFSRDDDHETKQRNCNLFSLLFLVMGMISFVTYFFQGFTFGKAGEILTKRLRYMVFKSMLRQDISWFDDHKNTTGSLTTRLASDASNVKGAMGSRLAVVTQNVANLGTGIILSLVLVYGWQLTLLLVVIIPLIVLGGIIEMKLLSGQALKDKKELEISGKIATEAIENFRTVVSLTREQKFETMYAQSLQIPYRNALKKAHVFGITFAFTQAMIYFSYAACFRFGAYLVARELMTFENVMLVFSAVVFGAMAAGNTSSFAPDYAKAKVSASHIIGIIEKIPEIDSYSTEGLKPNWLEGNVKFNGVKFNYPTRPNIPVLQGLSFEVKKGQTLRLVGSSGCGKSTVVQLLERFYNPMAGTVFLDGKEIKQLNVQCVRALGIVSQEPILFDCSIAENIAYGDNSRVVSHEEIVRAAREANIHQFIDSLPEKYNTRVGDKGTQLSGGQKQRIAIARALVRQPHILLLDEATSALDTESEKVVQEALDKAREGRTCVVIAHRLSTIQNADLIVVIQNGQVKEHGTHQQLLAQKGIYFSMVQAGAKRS

[8] = Selectivity ratio of Ki for N-terminal GST-tagged and C-terminal His-tagged human recombinant PDE7A (122 to 456 residues) expressed in baculovirus-infected Sf9 cells to Ki for human PDE10A2 transfected in human AD293 cells cytosolic fraction
[9] = Selectivity ratio of Ki for N-terminal GST-tagged human recombinant PDE4A1A (1 to 647 residues) expressed in baculovirus-infected Sf9 cells to Ki for human PDE10A2 transfected in human AD293 cells cytosolic fraction
[10] = molecular target: cAMP and cAMP-inhibited cGMP 3',5'-cyclic phosphodiesterase 10A (Homo sapiens, UniProt Q9Y233); experiment: Inhibition of human PDE10A2 transfected in human AD293 cells cytosolic fraction using cAMP as substrate by fluorescence polarization assay; format: subcellular, Cytosol
Chain of cAMP and cAMP-inhibited cGMP 3',5'-cyclic phosphodiesterase 10A (Q9Y233 whole entry): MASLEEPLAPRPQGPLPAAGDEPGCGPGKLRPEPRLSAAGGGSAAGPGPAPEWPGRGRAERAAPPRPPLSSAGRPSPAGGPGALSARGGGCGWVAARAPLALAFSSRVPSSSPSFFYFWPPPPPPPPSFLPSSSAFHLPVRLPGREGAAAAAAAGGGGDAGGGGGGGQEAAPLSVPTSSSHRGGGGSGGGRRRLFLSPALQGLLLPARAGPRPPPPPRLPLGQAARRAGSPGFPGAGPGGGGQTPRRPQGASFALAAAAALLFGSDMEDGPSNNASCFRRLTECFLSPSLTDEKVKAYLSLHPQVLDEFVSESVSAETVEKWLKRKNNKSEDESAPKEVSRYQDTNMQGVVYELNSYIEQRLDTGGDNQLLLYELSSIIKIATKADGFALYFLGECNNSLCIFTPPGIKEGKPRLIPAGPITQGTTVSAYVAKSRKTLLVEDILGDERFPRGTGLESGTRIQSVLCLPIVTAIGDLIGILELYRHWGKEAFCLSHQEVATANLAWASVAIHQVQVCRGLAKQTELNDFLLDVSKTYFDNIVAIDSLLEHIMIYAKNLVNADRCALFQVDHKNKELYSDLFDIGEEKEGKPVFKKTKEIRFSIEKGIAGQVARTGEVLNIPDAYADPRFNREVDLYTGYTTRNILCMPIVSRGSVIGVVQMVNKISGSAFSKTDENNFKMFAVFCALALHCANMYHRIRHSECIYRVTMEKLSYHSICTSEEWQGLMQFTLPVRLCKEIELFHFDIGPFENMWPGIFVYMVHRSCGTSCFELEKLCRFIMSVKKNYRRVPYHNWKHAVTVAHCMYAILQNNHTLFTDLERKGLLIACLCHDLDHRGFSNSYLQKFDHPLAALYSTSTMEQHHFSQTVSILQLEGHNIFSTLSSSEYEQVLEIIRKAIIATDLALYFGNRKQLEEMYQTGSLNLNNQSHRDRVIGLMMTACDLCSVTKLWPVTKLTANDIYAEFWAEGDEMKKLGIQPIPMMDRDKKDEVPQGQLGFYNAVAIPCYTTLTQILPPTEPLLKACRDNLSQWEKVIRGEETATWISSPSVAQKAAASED

[11] = Aqueous solubility of the compound at pH 7; format: physicochemical; details: buffer
[12] = molecular target: ATP-dependent translocase ABCB1 (Rattus norvegicus, UniProt P43245); experiment: as §1; format: ADME
Chain of ATP-dependent translocase ABCB1 (P43245 whole entry): as the sequence (P43245 whole entry, the tested form may be a part) above

[13] = Unbound plasma clearance in rat; format: ADME; details: in vivo
Procedure, shortened: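 Rat unbound clearance (CLu) was calculated by dividing the measured rat plasma clearance by the rat plasma free fraction.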

[14] = molecular target: Voltage-gated inwardly rectifying potassium channel KCNH2 (Homo sapiens, UniProt Q12809); experiment: Displacement of MK499 from hERG; format: toxicity
Chain of Voltage-gated inwardly rectifying potassium channel KCNH2 (Q12809 whole entry): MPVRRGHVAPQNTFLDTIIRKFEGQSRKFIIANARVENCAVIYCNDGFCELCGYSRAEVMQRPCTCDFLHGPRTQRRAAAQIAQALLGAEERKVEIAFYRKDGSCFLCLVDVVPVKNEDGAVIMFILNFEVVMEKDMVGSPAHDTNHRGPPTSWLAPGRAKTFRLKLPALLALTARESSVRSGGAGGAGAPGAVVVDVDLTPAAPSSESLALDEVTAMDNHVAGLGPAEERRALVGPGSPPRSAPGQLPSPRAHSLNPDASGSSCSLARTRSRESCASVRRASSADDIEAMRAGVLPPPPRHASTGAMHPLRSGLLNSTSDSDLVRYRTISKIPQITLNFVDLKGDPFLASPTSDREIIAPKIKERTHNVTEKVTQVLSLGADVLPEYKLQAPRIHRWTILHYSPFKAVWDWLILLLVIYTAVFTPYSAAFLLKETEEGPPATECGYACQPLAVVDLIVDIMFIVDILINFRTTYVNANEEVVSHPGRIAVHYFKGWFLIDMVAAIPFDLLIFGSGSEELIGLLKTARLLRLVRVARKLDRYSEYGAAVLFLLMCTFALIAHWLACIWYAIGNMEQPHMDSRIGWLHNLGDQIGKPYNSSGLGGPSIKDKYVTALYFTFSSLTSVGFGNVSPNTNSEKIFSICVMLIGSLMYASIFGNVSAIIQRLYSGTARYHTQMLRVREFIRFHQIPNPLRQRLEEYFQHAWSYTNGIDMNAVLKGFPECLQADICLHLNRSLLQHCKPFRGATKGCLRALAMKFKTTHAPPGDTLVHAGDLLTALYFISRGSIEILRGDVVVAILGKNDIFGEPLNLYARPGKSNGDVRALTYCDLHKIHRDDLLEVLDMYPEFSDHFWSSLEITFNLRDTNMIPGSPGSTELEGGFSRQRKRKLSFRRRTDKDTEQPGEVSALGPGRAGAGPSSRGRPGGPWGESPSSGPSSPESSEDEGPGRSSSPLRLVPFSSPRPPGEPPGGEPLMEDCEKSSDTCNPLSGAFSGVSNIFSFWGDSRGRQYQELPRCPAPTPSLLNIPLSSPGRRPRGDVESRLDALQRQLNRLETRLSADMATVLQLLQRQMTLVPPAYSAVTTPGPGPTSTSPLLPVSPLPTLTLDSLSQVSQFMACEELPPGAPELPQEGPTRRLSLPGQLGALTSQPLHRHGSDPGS

Compound | efflux ratio (P-gp (ABCB1)) | Ki [10] | solubility [11] | Ratio [12] | CL free [13] | Activity (Rattus norvegicus) | Ratio Ki [1] | Ratio Ki [2] | Ratio Ki [3] | Ratio Ki [4] | Ratio Ki [5] | Ratio Ki [6] | Ratio Ki [7] | Ratio Ki [8] | Ratio Ki [9] | IC50 [14]
COc1cc2c(cc1OC)C(=O)C(CC1CCN(Cc3ccccc3)CC1)C2 (centres undefined) |  |  |  |  |  | Active |  |  |  |  |  |  |  |  |  | 
Cn1cc(CNc2cc(OC[C@H]3C[C@@H]3c3ccccn3)nc3ccnn23)cn1 | 0.7 |  |  |  |  |  | > 5800 | > 5800 | > 5800 | > 5800 | > 5800 | > 5800 | > 5800 | > 5800 | > 5800 | 
Cc1c(Cl)cc(OC[C@H]2C[C@@H]2c2ccccn2)nc1NCc1cnn(C)c1 |  | 3.2 nM |  |  |  |  |  |  |  |  |  |  |  |  |  | 
Cc1nc(NCc2cnn(C)c2)cc(OC[C@H]2C[C@@H]2c2ccccn2)n1 |  | 0.6 nM |  |  |  |  | > 67000 | > 67000 | > 67000 | > 67000 | > 67000 | > 67000 | > 67000 | > 67000 | > 67000 | 
Cn1cc(CNc2cc(OC[C@H]3C[C@@H]3c3ccccn3)nc3ncccc23)cn1 |  | 8.6 nM |  |  |  |  |  |  |  |  |  |  |  |  |  | 
Cn1cc(CNc2cc(OC[C@H]3C[C@@H]3c3ccccn3)nc3ccccc23)cn1 | 0.5 | 0.49 nM | 19 µM (≈ 7.32 µg/mL) |  |  |  | > 5000 | > 5000 | > 5000 | > 5000 | > 5000 | > 5000 | > 5000 | > 5000 | > 5000 | 
Cn1cc(CNc2cc(OC[C@H]3C[C@@H]3c3ccccn3)nc3cccnc23)cn1 | 0.7 | 0.87 nM | 81 µM (≈ 31.3 µg/mL) |  |  |  | > 2000 | > 2000 | > 2000 | > 2000 | > 2000 | > 2000 | > 2000 | > 2000 | > 2000 | 
Cc1nc(C)c(CNc2nc(OCCCc3ccc4ccccc4n3)nc(Cl)c2C)s1 |  |  |  |  | 720 L/h/kg |  | > 5000 | > 5000 | > 5000 | > 5000 | > 5000 | > 5000 | > 5000 | > 5000 | > 5000 | 
Cc1nc(NCc2nnc(C)s2)cc(OC[C@H]2C[C@@H]2c2ccccn2)n1 |  | 0.33 nM |  |  | 11.1 L/h/kg |  | > 45000 | > 45000 | > 45000 | > 45000 | > 45000 | > 45000 | > 45000 | > 45000 | > 45000 | 
Cc1c(Cl)nc(OC[C@H]2C[C@@H]2c2ccccn2)nc1NCc1cnn(C)c1 | 2 |  |  |  | 174 L/h/kg |  | > 2500 | > 2500 | > 2500 | > 2500 | > 2500 | > 2500 | > 2500 | > 2500 | > 2500 | 

More lines, in order of falling Ki [10], values ahead:

efflux ratio (P-gp (ABCB1)) | Ki [10] | solubility [11] | Ratio [12] | CL free [13] | Compound | Activity (Rattus norvegicus) | Ratio Ki [1] | Ratio Ki [2] | Ratio Ki [3] | Ratio Ki [4] | Ratio Ki [5] | Ratio Ki [6] | Ratio Ki [7] | Ratio Ki [8] | Ratio Ki [9] | IC50 [14]
 | 0.13 nM | 149 µM (≈ 57.6 µg/mL) | 6.3 |  | Cn1cc(CNc2cc(OC[C@H]3C[C@@H]3c3ccccn3)nc3cnccc23)cn1 |  | > 7000 | > 7000 | > 7000 | > 7000 | > 7000 | > 7000 | > 7000 | > 7000 | > 7000 | 
 | 0.12 nM | 22 µM (≈ 8.5 µg/mL) | 24 |  | Cn1cc(CNc2cc(OC[C@H]3C[C@@H]3c3ccccn3)nc3ccncc23)cn1 |  | > 20000 | > 20000 | > 20000 | > 20000 | > 20000 | > 20000 | > 20000 | > 20000 | > 20000 | 
 | 0.11 nM |  |  |  | Cc1nnc(CNc2cc(OC[C@H]3C[C@@H]3c3ccccn3)nc3cccnc23)s1 |  | > 3600 | > 3600 | > 3600 | > 3600 | > 3600 | > 3600 | > 3600 | > 3600 | > 3600 | 25000 nM
 | 0.061 nM |  |  | 284.4 L/h/kg | Cc1ccc([C@H]2C[C@@H]2COc2cc(NCc3cnn(C)c3)nc(C)n2)nc1 |  | > 425000 | > 425000 | > 425000 | > 425000 | > 425000 | > 425000 | > 425000 | > 425000 | > 425000 | 
 | 0.054 nM |  |  | 424.8 L/h/kg | COc1ccc([C@H]2C[C@@H]2COc2cc(NCc3cnn(C)c3)nc(C)n2)nc1 |  | > 490000 | > 490000 | > 490000 | > 490000 | > 490000 | > 490000 | > 490000 | > 490000 | > 490000 | 
0.6 | 0.047 nM | 86 µM (≈ 33 µg/mL) |  |  | Cc1c(NCc2cnn(C)c2)cc(OC[C@H]2C[C@@H]2c2ccccn2)nc1Cl |  | > 30000 | > 30000 | > 30000 | > 30000 | > 30000 | > 30000 | > 30000 | > 30000 | > 30000 | 
 | 0.038 nM |  |  | 31.8 L/h/kg | COc1ccc([C@H]2C[C@@H]2COc2cc(NCc3nnc(C)s3)nc(C)n2)nc1 |  | > 225000 | > 225000 | > 225000 | > 225000 | > 225000 | > 225000 | > 225000 | > 225000 | > 225000 | 
